Reference: BindingDB's records for doi:10.1021/jm300138g (Neuraxon, 2012)

Biological target: Sodium-dependent noradrenaline transporter (Homo sapiens, UniProt P23975)
Assay: Displacement of [3H]nisoxetine from human NET expressed in CHO cells after 120 mins by scintillation counting
Method in brief: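 Membranes from hNET-transfected CHO cells (20 μg protein) incubated 120 min at 4 °C with 1 nM [3H]nisoxetine in 50 mM Tris-HCl pH 7.4, 120 mM NaCl, 5 mM KCl. Nonspecific binding defined with 1 μM desipramine. Filtered on PEI-soaked GF/B and counted.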

Sodium-dependent noradrenaline transporter, sequence (P23975 whole entry): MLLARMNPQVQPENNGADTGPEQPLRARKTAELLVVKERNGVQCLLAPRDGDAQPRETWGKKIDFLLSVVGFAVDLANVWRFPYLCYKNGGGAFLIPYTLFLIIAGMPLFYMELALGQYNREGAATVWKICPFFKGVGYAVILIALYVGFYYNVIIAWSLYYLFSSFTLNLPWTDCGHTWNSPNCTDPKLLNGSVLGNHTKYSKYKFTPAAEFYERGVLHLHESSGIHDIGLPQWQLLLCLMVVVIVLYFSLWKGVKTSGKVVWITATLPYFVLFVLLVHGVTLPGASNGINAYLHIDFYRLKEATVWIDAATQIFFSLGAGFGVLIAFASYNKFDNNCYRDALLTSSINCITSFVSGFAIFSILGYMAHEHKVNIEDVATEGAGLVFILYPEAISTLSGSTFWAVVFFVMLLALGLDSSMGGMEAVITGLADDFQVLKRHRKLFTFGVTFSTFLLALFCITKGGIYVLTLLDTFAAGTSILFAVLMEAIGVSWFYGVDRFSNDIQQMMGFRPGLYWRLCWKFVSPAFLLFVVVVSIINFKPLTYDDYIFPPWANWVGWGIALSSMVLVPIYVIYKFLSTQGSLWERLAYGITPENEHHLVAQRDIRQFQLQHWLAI

## CN(C)C1CC=C(c2c[nH]c3ccc(N=C(N)c4cccs4)cc23)CC1 (stereo unspecified)
  IC50: 550 nM
